aDG glyco act: increases alpha dystroglycan glycosylation | Pro5-aDG cells, alpha-DG glycosylation AlphaScreen (IIH6); 0% Pro5, 100% B10-LARGE cell signal | activation, % at 10 µM | hit rate 0.22% among 360,000 | AID 624168;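 active means activation of at least 8% versus controls, or a plate z-score of at least 8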;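 further: Pro5 are CHO cells carrying HIG-tagged alpha-DG that lacks glycosylation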
GRIN3A LBD mod: modulates the human NR3A ligand-binding domain; NR3A LBD differential scanning fluorimetry, Tm shift; 0% = protein alone, 100% = glycine-bound protein; Tm shift relative to glycine control, % at 25 µM; hit rate 2.5% among 340,000; AID 1259313;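 active means melting temperature shift of at least 10% of the positive control shift, at one fixed dose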
MPTP inh: blocks calcium-induced mitochondrial swelling; isolated mouse mitochondria, Ca2+ swelling absorbance, 30 min; inhibition, % at 10 µM; hit rate 1.4% among 360,000; AID 602449;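 active means inhibition of 50% or more, scaled per plate between neutral and stimulator controls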
XBP1 UPR activ: adaptive UPR (XBP1) activation | CHO-XBP1 luciferase reporter, IRE1-XBP1 UPR activation, luminescence; percent of tunicamycin response, DMSO as zero | hit rate 0.33% among 330,000 | activation, % at 20 µM;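 active means versus positive control, 20 µM dose yields 30% or more activation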
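Material: CHO-XBP1 cells stably carrying IRE1-XBP1-driven luciferase reporter | Medium: F12 with 10% serum | Compound dosing: 20 µM single concentration, DMSO 1% | Incubation: Overnight seeding at 37 °C, 6 h compound treatment at 37 °C | Detection: Steady-Glo luminescence read | Read-out basis: % activation of reporter signal versus tunicamycin and DMSO controls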
CHOP inhibitor: inhibitors of CHOP induction in ER stress response; CHO-K1 CHOP-promoter luciferase, tunicamycin-induced, 15-18 h; inhibition, % at 10 µM; hit rate 3.8% among 220,000; AID 2732;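 active means compounds that reduced the stress-induced luciferase reporter signal by more than about 70% of percent inhibition, limit read from the data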
CHOP UPR activ: apoptotic UPR (CHOP) activation | CHO-CHOP luciferase reporter, luminescence; percent of tunicamycin response over DMSO baseline | activation, % at 10 µM | hit rate 0.34% among 330,000;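 active means at 10 µM dose, activation of 40% or more, normalized to positive control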
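Test system: CHO CHOP reporter cells. Input: 500 CHO-CHOP cells per well. Medium: F12 with 10% FBS. Technique: luciferase luminescence. Measure: percent activation relative to tunicamycin control. Dosing: 10 µM compound, 0.5% DMSO. Timing: 16-18 h cell attachment, then 6 h compound exposure, 37 °C.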
Hits are given with their value; . = inactive; / = no result given. Rows were chosen to be rich in hits. Some 5.6% of all compounds tested hit in one or more screens of this group.

SMILES | aDG glyco act | GRIN3A LBD mod | MPTP inh | XBP1 UPR activ | CHOP inhibitor | CHOP UPR activ
CC1=NN(c2ccccc2)C(=O)/C1=C/c1cccs1 | . | . | . | . | . | .
CCn1nc(C)c(CN2CCC(n3nccc3NC(=O)CCCc3ccccc3)CC2)c1C | . | . | . | . | / | .
Cc1cccc(CS(=O)(=O)c2ncc(Cl)c(C(=O)NCc3ccccc3)n2)c1 | . | . | . | . | / | 84
CC(C)Cc1nc(N2CCN(C(=O)c3ccccc3)CC2)c(C#N)c2c1CCC2 | . | . | . | . | 80 | .
CCSc1nc2ccccc2n1CC(N)=O | . | . | . | . | . | .
CN(C)S(=O)(=O)c1cccc(C(=O)Nc2ccc(C(=O)Nc3cccc(S(N)(=O)=O)c3)cc2)c1 | . | 21 | . | . | / | .
COC(=O)c1sccc1NC(=O)c1ccc(C)o1 | . | . | . | . | . | .
O=C(NNC(=O)C1CCN(S(=O)(=O)c2ccc(Cl)cc2)CC1)c1ccc(S(=O)(=O)N2CCCCC2)cc1 | . | 22 | . | . | . | .
O=C(Nc1cccc(Cl)c1)OCc1cnc(Cl)s1 | . | . | . | . | . | .
CCOc1ccc(NC(=O)C2C3CCC4C(CCC32)C4(Cl)Cl)cc1 (centres undefined) | . | . | . | . | . | .
COc1ccc(N2CCN(S(=O)(=O)c3c(C)n(C)c(=O)n(C)c3=O)CC2)cc1 | . | 11 | . | . | / | .
CC1(C)N([O-])C(c2ccccc2)=C[N+](=O)C1(C)C | . | 681 | . | . | . | .
Cc1cccc(N2CC34C=CC(O3)C(C(=O)O)C4C2=O)c1 (centres undefined) | . | . | . | . | . | .
CC1=Nc2ccc(C)cc2/C1=C/c1c(N)n2oc(C)cc2nc1=O | . | . | . | . | . | .
CCNc1nc(SCCOc2ccc(Cl)cc2Cl)nc(N(C)C)n1 | . | . | . | / | 91 | /
O=C(Nc1cccc(F)c1)c1c(O)c2ccccc2[nH]c1=O | . | . | . | . | / | .
COc1ccc2nc(NC(=O)Nc3ccccc3)sc2c1 | . | 22.7 | . | . | . | .
O=S1(=O)CC(N2CCN(CCO)CC2)CN1Cc1cn(Cc2ccc(F)cc2)nn1 (centres undefined) | . | / | . | / | / | /
CSc1ncccc1C(=O)Nc1nc2c(C)cccc2s1 | . | . | . | . | 86.2 | .
Cc1ccc(OCC(O)CN2C(=O)NC(C)(C)C2=O)cc1 (centres undefined) | . | . | . | . | . | .
CCOC(=O)c1c(C)[nH]c2ccc(O)cc12 | . | 26.2 | . | . | . | .
CC1CCOC2(O1)C(=O)Nc1ccccc12 (centres undefined) | . | . | . | . | . | .
CC(/C=N/NC(=O)c1nnn(-c2nonc2N)c1C(C)C)=C\c1ccccc1 | . | 27 | . | . | / | .
Fc1ccccc1Nc1nc2c(s1)CCc1ccccc1-2 | / | / | / | / | 71 | /
CCN1CCC[C@H]1CNCCCn1cnc2c(SC)ncnc21 | . | / | . | / | / | /
SMILES | aDG glyco act | GRIN3A LBD mod | MPTP inh | XBP1 UPR activ | CHOP inhibitor | CHOP UPR activ
COC(=O)c1ccccc1NC(=O)CSc1nnc(C(CO)NC(=O)c2ccccc2Cl)n1C (centres undefined) | . | . | . | . | . | .
O=c1c2ccccc2nc(-c2ccccc2)n1Cc1ccc(Cl)cc1 | . | . | . | . | . | .
O=C(Cc1ccsc1)Nc1ccc(S(=O)(=O)C(F)F)cc1 | . | . | . | . | . | .
COc1ccc2c(c1)oc(=O)c1c3ccccc3[nH]c21 | . | 21 | . | / | . | /
Fc1ccc(Oc2cc(N3CCOCC3)nc(-c3ccccc3)n2)c(F)c1 | . | . | . | . | 87 | .
Nc1cc(-c2ccc(Br)cc2)nn1S(=O)(=O)c1cccc2nsnc12 | . | . | . | . | 86 | .
COc1ccccc1C(=O)Nc1ccnn1C1CCN(CC2CC=CCC2)CC1 (centres undefined) | . | . | . | . | / | .
Nc1nonc1-n1nnc(C(=O)N/N=C/c2ccccc2Cl)c1COc1ccc(F)cc1 | . | 23 | . | . | . | .
N#Cc1ccc(NC(=O)Cn2cnc(S(=O)(=O)N3CCCC3)c2)cc1 | . | . | . | . | / | .
CCc1cc(=O)oc2cc(OC(=O)c3ccco3)ccc12 | . | 476 | . | . | / | .
CC(C)OC(=O)c1c(NC(=O)Cn2cnc([N+](=O)[O-])n2)sc2c1CCCC2 | . | . | . | . | 93 | .
COc1cc(NC(=O)Nc2ccccc2OC)c(OC)cc1NC(=O)CN1CCCCC1 | . | . | . | . | . | .
CCn1cc(CN2CCC(n3nccc3NC(=O)c3ccc(OC)cc3)CC2)cn1 | . | . | . | . | / | .
CC(C)c1ccc(-c2nc(N3CCCC3)nc3n[nH]c(N)c23)cc1 | . | . | . | . | . | .
CC(=O)c1ccc(NC(=O)C(C)N2CCN(C/C=C/c3ccccc3)CC2)cc1 (centres undefined) | . | . | . | . | . | .
O=C1c2ccccc2C(=O)c2c1ccc(C(=O)N1CCCCC1)c2NCCO | . | 12.3 | . | . | . | .
Cc1ccc(C)c(N2CCN(C(=O)CCc3nc(-c4ccccc4)no3)CC2)c1 | . | 15 | . | . | / | .
Cc1cc(C(=O)OCC(=O)c2ccc(Br)s2)c(C)o1 | / | / | / | . | 79 | .
Cc1ccc(C(=O)OCC(=O)NCc2ccco2)cc1C | . | . | . | . | / | .
CC1=CCP(=O)(c2ccccc2)C1 (centres undefined) | . | . | . | . | 72 | .
CCOC(=O)c1c(C)[nH]c(C(=O)COC(=O)c2ccccc2NC(=O)c2ccco2)c1C | . | . | . | . | . | .
CCOc1ccc(NC(=O)NCC2CCN(c3ccc(OC)cc3)C2)cc1 (centres undefined) | . | . | . | . | 76 | .
Cc1cc(C)cc(NC(=O)NCc2c(-c3ccccc3)noc2C)c1 | . | . | . | . | . | .
O=C(CN1CCC(n2nnc3cc(C(F)(F)F)ccc32)CC1)Nc1ccc2c(c1)CCC2 | . | . | . | . | 78 | .
CCOc1ccc(S(=O)(=O)NCCC(=O)NCCOc2ccccc2OC)cc1 | . | 20.8 | . | . | / | .
O=C(OCc1csc(-c2ccccc2)n1)c1ccccc1O | . | . | . | . | . | .
COc1ccc(-c2cc(=Nc3c(C)n(C)n(-c4ccccc4)c3=O)c3ccccc3o2)cc1 | . | . | . | . | . | .
C(=C\c1ccccc1)/CN1CCN(C(c2ccccc2)c2ccccc2)CC1 | . | . | . | . | . | .

Compound activity from PubChem.
